NR2E3 ag-1: inhibitors of NR2E3-RetCOR corepressor binding, primary screen, NR2E3 agonist project, biochemical, TR-FRET, GST-NR2E3, biotin-RetCOR. Photoreceptor-specific nuclear receptor (Homo sapiens), Q9Y5X4. 1536-well. inhibition of corepressor binding, % at 4.78 µM. 0.12% of 320,000 active;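 active = percent inhibition above the cutoff of mean plus 3 SD of all tested compounds, set per screening campaign, cut at about 20% in these data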;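 note: 0% = DMSO wells and 100% = biotin wells as full block of FRET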
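Test system: GST-NR2E3 and biotin-RetCOR proteins | Quantity: 1.35 nM GST-tagged NR2E3 final | Medium: Tris pH 7.5 | Also added: 7 nM biotin-RetCOR | Dosing: Compound at 4.8 µM, single dose | Timing: 5 h at 4 °C | Detection: Time-resolved FRET | Read-out basis: Percent inhibition | Benchmarks: Biotin wells as high control, 0.6% DMSO wells as low control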
Rev-erbA mod: modulators of Rev-erb alpha DNA binding, primary screen, biochemical, FITC-DNA, fluorescence polarization, uHTS; 0.79% of 370,000 active; Rev-erbα–FITC-DNA binding, 90 min; activity, % at 10 µM; Nuclear receptor subfamily 1 group D member 1 (Homo sapiens), P20393;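 active = activity above about 14%, limit read from the data; passing the limit was not always enough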;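 note: 0% = DMSO wells with 35 nM protein and 100% = DMSO wells with 750 nM protein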
Target sequence (P20393 whole entry, looked up): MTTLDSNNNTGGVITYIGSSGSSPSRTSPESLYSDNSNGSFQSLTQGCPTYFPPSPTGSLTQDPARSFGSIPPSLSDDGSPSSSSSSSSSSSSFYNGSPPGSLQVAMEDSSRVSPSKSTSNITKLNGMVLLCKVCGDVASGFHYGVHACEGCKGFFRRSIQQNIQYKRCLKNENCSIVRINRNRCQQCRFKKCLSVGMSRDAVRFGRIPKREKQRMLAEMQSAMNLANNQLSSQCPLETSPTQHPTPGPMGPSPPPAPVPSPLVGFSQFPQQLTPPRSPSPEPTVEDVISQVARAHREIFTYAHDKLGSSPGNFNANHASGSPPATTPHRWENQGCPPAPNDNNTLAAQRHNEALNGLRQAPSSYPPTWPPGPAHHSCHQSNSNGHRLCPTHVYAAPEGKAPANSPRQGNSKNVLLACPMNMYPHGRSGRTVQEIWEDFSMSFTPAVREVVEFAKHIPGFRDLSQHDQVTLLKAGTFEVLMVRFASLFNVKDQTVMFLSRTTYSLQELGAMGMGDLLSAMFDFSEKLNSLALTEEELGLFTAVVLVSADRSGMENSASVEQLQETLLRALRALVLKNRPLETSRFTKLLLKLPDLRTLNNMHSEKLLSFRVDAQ
MC4R antag cAMP: MC4R antagonists of cAMP signaling, primary screen, cell-based, TR-FRET, antagonist arm of biased-ligand search; 0.48% of 360,000 active; MC4R-expressing cells, MTII-stimulated cAMP, LANCE TR-FRET; inhibition, % at 6.5 µM; AID 540295, 2011; Melanocortin receptor 4 (Homo sapiens), P32245;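 active = inhibition above its plate's cutoff, the mean of tested wells on that plate plus 3 SD, cut at about 29% in these data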;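 note: 0% = Melanotan II alone and 100% = Melanotan II plus saturating MCL0020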
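Material – human MC4R-expressing U2OS cells · Repeats – no replicates · Detection – TR-FRET with Eu-cAMP and labeled anti-cAMP, 671 nm · Times – compound 30 min, challenge 1 h, detection 1 h · Compound – single nominal compound dose of 6.5 µM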
NR2E3 ag-2: NR2E3 agonists in two-hybrid cells, primary screen, cell-based, luminescence, CHO-S, Gal4-NCOR/VP16-NR2E3 | 0.35% of 360,000 active | inhibition of corepressor binding, % at 3.98 µM | Photoreceptor-specific nuclear receptor (Homo sapiens), Q9Y5X4 | luciferase;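 active = inhibition above the mean of all tested compounds plus 3 SD, cut at about 70% in these data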;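 note: 0% = DMSO with NR2E3 transfected cells and 100% = cells lacking NR2E3 construct; higher means lower luciferase signal from less NR2E3 corepressor binding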
PG9 Ab binder: binders of HIV-1 gp120 antibody PG9, primary screen, biochemical, TR-FRET; HIV-1 gp120 / PG9 antibody interaction; TR-FRET gp120-PG9 antibody binding; inhibition, % at 6.7 µM; 0.43% of 360,000 active; AID 624416, 2012; in the data active = inhibition above about 8.5%
MC4R ag barr: MC4R agonists recruiting beta-arrestin, primary screen, cell-based, luminescence, agonist arm of biased-ligand search; Melanocortin receptor 4 (Homo sapiens), P32245; activation, % at 8.9 µM; 0.98% of 360,000 active; U2OS MC4R beta-arrestin complementation; percent of melanotan II response, DMSO zero;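 active = activation above a per-plate cutoff, the mean activation of sample wells on that plate plus 3 SD, cut at about 8% in these data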
MC4R barr conf: MC4R beta-arrestin agonists, retest, confirmation, cell-based, luminescence, U2OS | shares compounds with MC4R ag barr | U2OS MC4R beta-arrestin recruitment; scaled DMSO 0%, Melanotan II 100% | activation, % at 8.9 µM | 31% of 2,400 active | AID 602192, 2012;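 active = mean activation across replicates above the hit cutoff set in the earlier primary screen, cut at about 8% in these data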
MOR DOR agonist: agonists of MOR-DOR heterodimerization, counter-screen for MC4R biased agonist project, cell-based, luminescence; shares compounds with MC4R ag barr; U2OS PathHunter beta-arrestin, beta-gal luminescence; percent of deltorphin B response, DMSO zero; activation, % at 9.2 µM; 5.8% of 2,400 active;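 active = mean activation across replicates exceeds the hit threshold derived in the earlier primary screen, cut at about 18% in these data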;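 note: 100% = deltorphin B at 0.9 µM final and 0% = DMSO alone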
* = called active by the depositor; / = no result shown. Only some compounds are listed: those with a hit (about 2.7% of all), similar ones and a draw of the others.

SMILES	NR2E3 ag-1	Rev-erbA mod	MC4R antag cAMP	NR2E3 ag-2	PG9 Ab binder	MC4R ag barr	MC4R barr conf	MOR DOR agonist
CCn1c(-c2cc(-c3cc(OC)ccc3OC)nc3ccccc23)n[nH]c1=S	0.9	-5.9	15.9	-6.7	-0.4	0.1	/	/
CCc1ccc(NC(=O)CSc2nc3cc(C(=O)OC)ccc3c(=O)n2Cc2ccco2)cc1	-0.1	6.4	1.3	-17.6	0.4	-0.7	/	/
CC1CCN(C(=O)CSCc2ccc(Cl)cc2)CC1	5.1	-4.0	-2.4	-96.1	1.9	-0.1	/	/
O=C(COc1ccc2ccccc2c1Br)Nc1ncn[nH]1	3.5	0.8	12.3	-21.1	/	13.1*	0.7	1.5
CC(C)Oc1cccc(-c2cc(C(=O)NN3CCOCC3)c3ccccc3n2)c1	-1.3	-1.7	0.7	-33.0	-2.6	-3.8	/	/
C#CCn1c2ccccc2c2nc3ccccc3nc21	-4.6	3.8	-1.6	-140.7	-0.7	10.7*	-0.3	4.9
Cc1ccccc1OCC(=O)N/N=C/C=C/c1ccccc1	1.3	-1.7	-5.2	-18.6	-4.1	10.3*	3.5	7.8
CC1(C)CC(=O)C=C(c2cn[nH]n2)C1	/	4.0	5.7	-30.6	-1.2	-0.4	/	/
S=c1[nH]nc(-c2ccccc2)n1/N=C/c1ccc(-c2ccccc2Cl)o1	-3.3	-9.8	9.1	-13.4	0.7	11.5*	-2.8	2.0
O=C(Nc1ccc([N+](=O)[O-])cc1Cl)c1cccc([N+](=O)[O-])c1	/	-16.6	5.2	-39.2	-2.3	12.5*	6.8	10.8
COc1cc(NC(=O)COc2ccccc2[N+](=O)[O-])ccc1NC(=O)c1cccs1	/	-19.4	-4.3	-4.7	-1.3	38.4*	18.1*	10.1
O=C(NC1CCCCC1)C(c1cccs1)N(C(=O)C(F)(F)F)c1ccccc1 (centres undefined)	5.2	4.4	3.9	-24.4	0.1	27.1*	4.7	6.5
Cn1c(=S)[nH]c2scc(-c3cccs3)c2c1=O	/	8.9	26.2	15.1	4.2	-1.3	/	/
CS(=O)(=O)c1ccc2nc(NC(=O)C3=NN(c4ccccc4)C(=O)CC3)sc2c1	-1.0	2.1	8.9	-4.2	-1.8	-2.2	/	/
CCCOc1ccc(/C=N/Nc2ccc(C(=O)O)cc2)c(OCCC)c1	/	3.9	9.8	-46.4	-1.6	-1.8	/	/
O=C(CNCCC1=CCCCC1)Nc1ccc(N2CCCCCC2)cc1	1.3	4.9	5.6	-10.2	-4.7	13.2*	9.4*	15.7
Cc1ccc(-n2nc(C(=O)N/N=C/c3cccc(C(F)(F)F)c3)c3ccccc3c2=O)cc1C	-1.1	-2.7	/	/	-1.3	/	/	/
CCc1ccc(Oc2coc3cc(OCC(=O)Nc4cc(C)ccc4C)ccc3c2=O)cc1	5.0	-9.0	2.5	-18.2	-3.2	6.2	/	/
COc1cc(C(=O)OCC(=O)NCc2ccc(F)cc2)cc(NC(=O)c2cccs2)c1OC	-2.4	7.0	-2.4	-4.5	-1.3	9.7*	1.9	3.7
CC(=O)c1c(C)[nH]c(C(=O)OCc2ccc(Br)cc2)c1C	1.2	1.8	2.8	5.9	1.0	-2.7	/	/
